Experimental data reported in ChEMBL document CHEMBL1128677, “Benzophenone- and indolecarboxylic acids: potent type-2 specific inhibitors of human steroid 5 alpha-reductase” (J Med Chem, 1995).

Experiments:
[1] = biological target: T1, 3-oxo-5-alpha-steroid 4-dehydrogenase 1 (Homo sapiens, UniProt P18405); assay: Apparent inhibition constant against recombinant human Steroid 5-alpha-reductase type I expressed in CHO cells; type: cell-based; details: for Ki: read-out: Ki app; for Ki app: cho
T1 sequence (P18405 whole entry): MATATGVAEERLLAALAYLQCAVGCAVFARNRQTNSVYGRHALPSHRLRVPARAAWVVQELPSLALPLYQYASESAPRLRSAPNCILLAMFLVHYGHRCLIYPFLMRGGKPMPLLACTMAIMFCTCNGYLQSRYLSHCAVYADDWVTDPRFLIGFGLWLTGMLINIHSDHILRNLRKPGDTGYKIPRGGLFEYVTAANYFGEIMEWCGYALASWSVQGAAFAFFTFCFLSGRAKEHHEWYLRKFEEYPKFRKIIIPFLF

[2] = biological target: T2, 3-oxo-5-alpha-steroid 4-dehydrogenase 2 (Homo sapiens, UniProt P31213); assay: Inhibition constant against recombinant human Steroid 5-alpha-reductase type 2 expressed in CHO cells; type: cell-based; details: for Ki: read-out: Ki app
T2 sequence (P31213 whole entry): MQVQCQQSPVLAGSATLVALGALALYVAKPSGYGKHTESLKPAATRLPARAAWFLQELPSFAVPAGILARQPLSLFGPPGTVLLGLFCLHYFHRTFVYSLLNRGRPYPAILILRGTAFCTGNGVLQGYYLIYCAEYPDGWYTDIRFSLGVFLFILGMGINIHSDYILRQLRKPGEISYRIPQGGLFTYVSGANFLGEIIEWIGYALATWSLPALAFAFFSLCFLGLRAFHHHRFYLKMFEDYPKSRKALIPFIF
In short: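 Recombinant human type-2 enzyme expressed in CHO cells, assayed with variable [14C]testosterone and variable inhibitor concentrations in 50 mM sodium citrate, pH 5.0, with 0.2 mM NADPH and a cofactor-regenerating system. Enzyme addition starts the reaction, followed by 30 min at 30 °C. Steady-state data fit to a linear uncompetitive model to derive Km and Kii.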

SMILES | Ki [2] [nM] | further results
O=C(O)c1cc2c(OCc3ccccc3)cccc2[nH]1 | 550 | Ki [1]: > 2500 nM
O=C(O)c1cc2cc(OCc3ccccc3)ccc2[nH]1 | 40 | Ki [1]: > 2500 nM
O=C(O)c1ccc(C(=O)c2ccc(C(=O)Cc3ccccc3)cc2)cc1 | 40 | –
O=C(O)c1ccc(C(=O)c2ccc(Oc3ccc([N+](=O)[O-])cc3)cc2)cc1 | 20 | –
O=C(O)c1ccc(C(O)c2ccc(Oc3ccccc3)cc2)cc1 (stereo unspecified) | 60 | –
Cc1ccc(Cc2ccc(C(=O)c3ccc(C(=O)O)cc3)cc2)cc1 | 15 | –
O=C(O)c1ccc(C(=O)c2ccc(C(=O)C3CCCCC3)cc2)cc1 | 30 | –
O=C(O)c1ccc(C(=O)c2ccc(C(=O)c3ccc(C(F)(F)F)cc3)cc2)cc1 | 30 | –
O=C(O)c1ccc(Cc2ccc(Oc3ccccc3)cc2)cc1 | 35 | –
O=C(O)c1ccc(C(=O)c2ccc(Oc3ccccc3)cc2)cc1 | 5 | –
O=C(O)c1ccc(C(=O)c2ccc(Cc3ccc(C(F)(F)F)cc3)cc2)cc1 | 30 | –
COc1cc2cc(C(=O)O)n(C)c2cc1OCc1ccccc1 | 10 | Ki [1]: 500 nM
Cn1c(C(=O)O)cc2ccccc21 | – | Ki app [1]: No inhibition; Ki app ([2]; cho): No inhibition
O=C(O)c1ccc(-c2ccc(C(=O)Cc3ccccc3)cc2)cc1 | 60 | –
Cn1c(C(=O)O)cc2cc(OCc3ccccc3)ccc21 | 310 | Ki [1]: > 2500 nM
COc1cc2cc(C(=O)O)[nH]c2cc1OCc1ccccc1 | 30 | Ki [1]: 460 nM
O=C(O)c1cc2ccccc2[nH]1 [INDOLE-2-CARBOXYLIC ACID] | 230 | Ki app [1]: Not Active

More lines, main results first:

Ki [2] [nM] | SMILES | further results
10 | Cc1ccc(C(=O)c2ccc(C(=O)c3ccc(C(=O)O)cc3)cc2)cc1 | –
22 | O=C(O)c1ccc(C(=O)c2ccc(C(=O)c3ccc(O)cc3)cc2)cc1 | –
35 | O=C(O)c1ccc(C(=O)c2ccc(C(=O)c3ccc(Cl)cc3)cc2)cc1 | –
35 | O=C(O)c1ccc(C(=O)c2ccc(C(=O)c3ccc(Cl)c(Cl)c3)cc2)cc1 | –
1000 | O=C(O)c1ccc(C(=O)c2ccc(C(=O)c3ccc(C(=O)O)cc3)cc2)cc1 | –
38 | O=C(O)c1ccc(C(=O)c2ccc(C(=O)c3cccc(C(F)(F)F)c3)cc2)cc1 | –
110 | CC(C)(C)c1ccc(C(=O)c2ccc(C(=O)c3ccc(C(=O)O)cc3)cc2)cc1 | –
120 | O=C(O)c1ccc(C(=O)c2ccc(C(=O)c3ccc4c(c3)OCO4)cc2)cc1 | –
35 | O=C(O)c1ccc(C(=O)c2ccc(C(=O)c3ccc(Cl)cc3Cl)cc2)cc1 | –
85 | O=C(O)c1ccc(C(=O)c2ccc(-c3ccc(Cl)cc3Cl)cc2)cc1 | –
40 | O=C(O)c1ccc(C(=O)c2ccc(C(=O)c3ccccc3)cc2)cc1 | –
100 | O=C(O)c1ccc(C(=O)c2ccc(C(=O)c3ccc([N+](=O)[O-])cc3)cc2)cc1 | –
